ChEMBL document CHEMBL1926589, “2-Anilinonicotinyl linked 2-aminobenzothiazoles and [1,2,4]triazolo[1,5-b] [1,2,4]benzothiadiazine conjugates as potential mitochondrial apoptotic inducers” (Bioorg Med Chem, 2011)
The source made the active and inactive calls. The rule behind the calls is not given here.

What was measured:
IMR-32 = assay: Growth inhibition of human IMR32 cells at 10 uM by sulforhodamine B assay; type: functional; details: read-out: GI
How it was run: (§1)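 Single-dose 10 µM screen by sulforhodamine B assay, reported as percent inhibition of cell proliferation. Cells grown in medium with 10% heat-inactivated FBS at 37 °C, 5% CO2, and treated at about 70% confluence or in log phase. Compounds dissolved in DMSO; controls received vehicle (<0.5% v/v).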

SK-N-SH = assay: Growth inhibition of human SK-N-SH cells at 10 uM by sulforhodamine B assay; type: functional; details: read-out: GI; how it was run: as §1
SiHa [1] = assay: Growth inhibition of human SiHa cells at 10 uM by sulforhodamine B assay; type: functional; details: read-out: GI; how it was run: as §1
SW-620 = assay: Growth inhibition of human SW620 cells at 10 uM by sulforhodamine B assay; type: functional; details: read-out: GI; how it was run: as §1
HCT-15 = assay: Growth inhibition of human HCT15 cells at 10 uM by sulforhodamine B assay; type: functional; details: read-out: GI; how it was run: as §1
[2] = Growth inhibition of human 502713 cells at 10 uM by sulforhodamine B assay; type: functional; details: read-out: GI; how it was run: as §1
DU-145 = assay: Growth inhibition of human DU145 cells at 10 uM by sulforhodamine B assay; type: functional; details: read-out: GI; how it was run: as §1
A549 = assay: Growth inhibition of human A549 cells at 10 uM by sulforhodamine B assay; type: functional; details: read-out: GI; how it was run: as §1
HEp-2 = assay: Growth inhibition of human Hep2 cells at 10 uM by sulforhodamine B assay; type: functional; details: read-out: GI; how it was run: as §1
OVCAR-5 = assay: Growth inhibition of human OVCAR5 cells at 10 uM by sulforhodamine B assay; type: functional; details: read-out: GI; how it was run: as §1
HL-60 [3] = assay: Growth inhibition of human HL60 cells after 48 hrs by MTT assay; type: functional, cell-based; details: HL-60, 48 h
SiHa [4] = assay: Growth inhibition of human SiHa cells after 48 hrs by MTT assay; type: functional, cell-based
CV-1 = assay: Growth inhibition of african green monkey CV1 cells after 48 hrs by MTT assay; type: cell-based; details: Chlorocebus aethiops, CV-1, 48 h
[5] = Therapeutic ratio of IC50 for african green monkey CV1 cells to IC50 for human HL60 cells; type: ADME, cell-based, HL-60; details: CV1 cells and HL60 cells, read-out: Ratio IC50
HL-60 [6] = assay: Induction of apoptosis in human HL60 cells assessed as early apoptotic cells at 1 uM after 24 hrs using Annexin V-FITC and propidium iodide staining by flow cytometry relative to control; type: functional
How it was run: (§2)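 HL-60 cells (1 x 10^5 per 1.5 mL) treated 24 h, washed twice in PBS and stained in binding buffer with annexin V-FITC and PI. Flow cytometry with FITC in FL-1 (530 nm) and PI in FL-2 (585 nm), using quadrant statistics: lower right taken as apoptotic, upper right as post-apoptotic necrotic. Representative of three independent experiments.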

HL-60 [7] = assay: Induction of apoptosis in human HL60 cells assessed as non-viable necrotic cells at 1 uM after 24 hrs using Annexin V-FITC and propidium iodide staining by flow cytometry relative to control; type: functional; how it was run: as §2
HL-60 [8] = assay: Induction of apoptosis in human HL60 cells assessed as late apoptotic cells at 1 uM after 24 hrs using Annexin V-FITC and propidium iodide staining by flow cytometry relative to control; type: functional; how it was run: as §2
HL-60 [9] = assay: Induction of apoptosis in human HL60 cells assessed as caspase3 activation using DEVD-AFC as substrate at 1 uM after 24 hrs by fluorimetry relative to control; type: functional
How it was run: (§3)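 HL-60 cells (2 x 10^6) treated 24 h, washed and lysed. Caspase-3, -8 and -9 activities in lysates measured fluorometrically with a commercial caspase fluorescent assay kit. Two independent experiments, each in duplicate.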

HL-60 [10] = assay: Induction of apoptosis in human HL60 cells assessed as caspase8 activation using IETD-AFC as substrate at 1 uM after 24 hrs by fluorimetry relative to control; type: functional; how it was run: as §3
HL-60 [11] = assay: Induction of apoptosis in human HL60 cells assessed as caspase9 activation using LEHD-AMC as substrate at 1 uM after 24 hrs by fluorimetry relative to control; type: functional; how it was run: as §3
HL-60 [12] = assay: Induction of apoptosis in human HL60 cells assessed as DNA ladder formation at 1 uM after 24 hrs by agarose gel electrophoresis; type: functional, cell-based
How it was run: (§4)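 Cells treated 24 h, then 2 x 10^6 cells lysed (Triton X-100 buffer, pH 8.0) with RNase at 37 °C for 90 min and proteinase-K at 50 °C for 1 h. DNA phenol/chloroform-extracted and ethanol-precipitated, then run on 1.8% agarose at 50 V for 1.5 h in TAE. Ladders viewed under UV.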

HL-60 [13] = assay: Induction of apoptosis in human HL60 cells assessed as DNA ladder formation at 10 uM after 24 hrs by agarose gel electrophoresis; type: functional, cell-based; how it was run: as §4
SiHa [14] = assay: Induction of apoptosis in human SiHa cells assessed as DNA ladder formation at 10 uM after 24 hrs by agarose gel electrophoresis; type: functional, cell-based; how it was run: as §4
HeLa = assay: Induction of apoptosis in human HeLa cells assessed as DNA ladder formation at 10 uM after 24 hrs by agarose gel electrophoresis; type: functional, cell-based; how it was run: as §4
HL-60 [15] = assay: Cell cycle arrest in human HL60 cells assessed as accumulation at sub-G0 phase measuring DNA damage at 1 uM after 24 hrs using propidium iodide staining by flow cytometry (reference value: 1%); type: functional
How it was run: (§5)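 HL-60 cells (1 x 10^5 per 1.5 mL) treated 24 h, then fixed in 70% cold ethanol at −20 °C overnight. RNase digestion (400 µg/ml) at 37 °C for 45 min, then propidium iodide (10 µg/ml) for 30 min. Flow cytometry on 10,000 events, FL2-A vs FL2-W, with doublet discrimination. Sub-G0 (hypodiploid) peak taken as apoptotic cells. Mean ± SD of three independent experiments.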

HL-60 [16] = assay: Cell cycle arrest in human HL60 cells assessed as accumulation at G1 phase at 1 uM after 24 hrs using propidium iodide staining by flow cytometry; type: functional, cell-based; how it was run: as §5
HL-60 [17] = assay: Cell cycle arrest in human HL60 cells assessed as accumulation at S phase at 1 uM after 24 hrs using propidium iodide staining by flow cytometry; type: functional, cell-based; how it was run: as §5
HL-60 [18] = assay: Cell cycle arrest in human HL60 cells assessed as accumulation at G2/M phase at 1 uM after 24 hrs using propidium iodide staining by flow cytometry; type: functional, cell-based; how it was run: as §5
HL-60 [19] = assay: Induction of apoptosis in human HL60 cells assessed as increase of reactive oxygen species level at 1 uM after 24 hrs using DCFH-DA fluorescent dye based flow cytometric analysis relative to control; type: functional
How it was run: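 HL-60 cells (1 x 10^5 per 1.5 mL) treated 24 h, then loaded with 10 µM H2DCFDA for 30 min at 37 °C. Washed twice in PBS and read in FL-1 (530 nm). Percentage of DCF-positive cells determined; mean ± SD of three experiments.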

HL-60 [20] = assay: Induction of NO production in human HL60 cells at 1 uM after 24 hrs using DAF-2DA fluorescent dye based flow cytometric analysis; type: functional, cell-based
How it was run: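 HL-60 cells (1 x 10^5 per 1.5 mL) preloaded 30 min with 10 µM DAF-2-DA before treatment. After 24 h exposure, cells were washed and read by flow cytometry in FL-1 as NO-positive population. Mean ± SD of three independent experiments.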

HL-60 [21] = assay: Induction of apoptosis in human HL60 cells assessed as decrease in mitochondrial membrane potential at 1 uM after 24 hrs using rhodamine 123 staining by flow cytometry; type: functional
How it was run: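 HL-60 cells (1 x 10^5 per 1.5 mL) treated 24 h, then stained with rhodamine-123 (5 µg/mL final) for 1 h. Washed, and propidium iodide (5 µg/mL) added just before reading. FL-1 fluorescence from 10,000 events; percentage of low Rh-123 cells taken as loss of membrane potential. Mean ± SD, n=3.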

HL-60 [22] = assay: Inhibition of NF-kappaB expression in human HL60 cells at 1 uM after 24 hrs by Western blotting; type: functional, cell-based
How it was run: (§6)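 HL-60 cells treated 24 h and lysed in RIPA buffer on ice; protein measured by Bradford against a BSA standard. 50 µg resolved by SDS-PAGE and transferred to PVDF, blocked in 5% milk/TBST, then primary antibodies 1:1000 for 2 h and HRP secondary 1:1000 for 1 h. ECL detection with β-actin as loading control; bands quantified by densitometry.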

HL-60 [23] = assay: Inhibition of survivin expression in human HL60 cells at 1 uM after 24 hrs by Western blotting; type: functional, cell-based; how it was run: as §6
HL-60 [24] = assay: Induction of apoptosis in human HL60 cells assessed as PARP cleavage at 1 uM after 24 hrs by Western blotting; type: functional, cell-based; how it was run: as §6
HL-60 [25] = assay: Inhibition of HSP-90 expression in human HL60 cells at 1 uM after 24 hrs by Western blotting; type: functional, cell-based; how it was run: as §6
HL-60 [26] = assay: Inhibition of Bcl-2 expression in human HL60 cells at 1 uM after 24 hrs by Western blotting; type: functional, cell-based; how it was run: as §6

Compound	inhibition of growth at 10 µM (IMR-32)	inhibition of growth at 10 µM (SK-N-SH)	inhibition of growth at 10 µM (SiHa [1])	inhibition of growth at 10 µM (SW-620)	inhibition of growth at 10 µM (HCT-15)	inhibition of growth at 10 µM [2]	inhibition of growth at 10 µM (DU-145)	inhibition of growth at 10 µM (A549)	inhibition of growth at 10 µM (HEp-2)	inhibition of growth at 10 µM (OVCAR-5)	Activity (HL-60 [6])	Activity (HL-60 [7])	Activity (HL-60 [8])	Activity (HL-60 [9])	Activity (HL-60 [10])	Activity (HL-60 [11])	Activity (HL-60 [12])	Activity (HL-60 [13])	Activity (SiHa [14])	Activity (HeLa)	also measured
O=C(Nc1nc2ccc([N+](=O)[O-])cc2s1)c1cccnc1Nc1ccc(F)cc1	33%	63%	23%	67%	55%	66%	51%	18%	52%	53%	9%	45%	5%	inactive	inactive	inactive	Active	Active	inactive	inactive	IC50 (HL-60 [3]): 0.3 µM; IC50 (SiHa [4]): 7 µM; IC50 (CV-1): 15 µM; selectivity ratio [5]: 50; Activity (HL-60 [15]): 60%; Activity (HL-60 [16]): inactive; Activity (HL-60 [17]): inactive; Activity (HL-60 [18]): inactive; Activity (HL-60 [19]): 16%; Activity (HL-60 [20]): inactive; Activity (HL-60 [21]): Active; inhibition (HL-60 [22]): inactive; inhibition (HL-60 [23]): Active; Activity (HL-60 [24]): Active; inhibition (HL-60 [25]): Active; inhibition (HL-60 [26]): inactive
CN1c2ccccc2S(=O)(=O)n2nc(-c3cccnc3Nc3ccc(Cl)cc3Cl)nc21	47%	16%	13%	62%	27%	49%	11%	15%	0%	23%	7%	13%	3%	inactive	inactive	inactive	Active	Active	inactive	inactive	IC50 (HL-60 [3]): 0.64 µM; IC50 (SiHa [4]): > 50 µM; IC50 (CV-1): > 100 µM; selectivity ratio [5]: > 156; Activity (HL-60 [15]): 20%; Activity (HL-60 [16]): inactive; Activity (HL-60 [17]): inactive; Activity (HL-60 [18]): inactive; Activity (HL-60 [19]): inactive; Activity (HL-60 [20]): inactive; inhibition (HL-60 [22]): inactive; inhibition (HL-60 [23]): Active; Activity (HL-60 [24]): Active; inhibition (HL-60 [26]): inactive
O=C(Nc1nc2ccc([N+](=O)[O-])cc2s1)c1cccnc1Nc1ccccc1	45%	48%	53%	65%	66%	63%	52%	31%	26%	50%	13%	42%	7%	inactive	inactive	inactive	Active	Active	inactive	inactive	IC50 (HL-60 [3]): 0.58 µM; IC50 (SiHa [4]): 28 µM; IC50 (CV-1): 70 µM; selectivity ratio [5]: 120; Activity (HL-60 [15]): 24%; Activity (HL-60 [16]): inactive; Activity (HL-60 [17]): inactive; Activity (HL-60 [18]): inactive; Activity (HL-60 [19]): 31%; Activity (HL-60 [20]): inactive; Activity (HL-60 [21]): Active; inhibition (HL-60 [22]): inactive; Activity (HL-60 [24]): Active; inhibition (HL-60 [26]): inactive
O=C(Nc1nc2ccc([N+](=O)[O-])cc2s1)c1cccnc1Nc1ccc(Cl)cc1Cl	48%	50%	35%	61%	75%	2%	39%	19%	14%	0%	9%	40%	5%	inactive	inactive	inactive	Active	Active	inactive	inactive	Activity (HL-60 [15]): 25%; Activity (HL-60 [16]): inactive; Activity (HL-60 [17]): inactive; Activity (HL-60 [18]): inactive; Activity (HL-60 [19]): inactive; Activity (HL-60 [20]): inactive; Activity (HL-60 [21]): Active; inhibition (HL-60 [22]): inactive; inhibition (HL-60 [23]): Active; Activity (HL-60 [24]): Active; inhibition (HL-60 [26]): inactive
